Data reported in ChEMBL document CHEMBL1152867, “Targeting QseC signaling and virulence for antibiotic development” (Science, 2008).
Calls of active or inactive are those of the source. The calls are words filed in the database; no cut-off is given here.

Assays:
[1] = test system: Escherichia coli; experiment: Inhibition of AI3-induced Qsec-dependent virulence gene ler expression in Escherichia coli at 5 pM by quantitative real-time PCR; format: functional, organism-based
[2] = test system: Mus musculus; experiment: Toxicity in CD1 mouse assessed as RBC counts at 20 mg/kg, po administered daily once for 5 days measured 3 days after final dose; format: organism-based; set-up: dose 20 mg/kg, route oral; settings: in vivo, 72 h
[3] = test system: Escherichia coli; experiment: Inhibition of AI3-induced Qsec-dependent virulence gene eae expression in Escherichia coli at 5 pM by quantitative real-time PCR; format: functional, organism-based
[4] = test system: Escherichia coli; experiment: Bacteriostatic activity against Escherichia coli 8624 at 1 uM in presence of epinephrine; format: functional, organism-based
[5] = test system: Salmonella typhimurium; experiment: Antibacterial activity against Salmonella Typhimurium SL1344 infected in 129x1/SvJ mouse assessed as reduction of bacterial CFU in liver at 20 mg/kg, po after 48 hrs relative to control; format: functional
[6] = biological target: Beta-3 adrenergic receptor (Homo sapiens) (UniProt P13945); experiment: Effect on BRL-37344-induced human beta-3-adrenergic receptor activation expressed in HEK293 cells assessed as cAMP release at 5 uM; format: functional, cell-based
Beta-3 adrenergic receptor (Homo sapiens), sequence (P13945 whole entry, looked up): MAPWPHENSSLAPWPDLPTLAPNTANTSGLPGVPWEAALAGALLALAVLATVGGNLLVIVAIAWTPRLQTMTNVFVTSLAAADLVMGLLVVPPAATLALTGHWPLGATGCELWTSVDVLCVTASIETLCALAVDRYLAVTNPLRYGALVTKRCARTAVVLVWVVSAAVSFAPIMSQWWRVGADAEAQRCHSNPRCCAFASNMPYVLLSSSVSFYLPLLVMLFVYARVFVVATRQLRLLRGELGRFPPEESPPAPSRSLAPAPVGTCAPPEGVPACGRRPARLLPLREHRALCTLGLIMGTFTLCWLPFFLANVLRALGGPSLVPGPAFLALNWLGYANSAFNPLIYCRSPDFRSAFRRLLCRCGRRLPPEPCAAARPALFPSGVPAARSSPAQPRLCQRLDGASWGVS
Summary of the method: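 HEK293 cells carried an EPAC-based cAMP BRET reporter. The agonist for β1 (exogenous) was 1 nM dobutamine, for β2 (endogenous) 100 nM terbutaline, and for β3 (exogenous) 10 nM BRL37344. Each agonist was given alone or with 5 μM compound. Live-cell cAMP was read as triplicate means, representative of 3 experiments.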

[7] = test system: Escherichia coli; experiment: Bactericidal activity against Escherichia coli 8624 at 1 uM in presence of epinephrine; format: functional, organism-based
[8] = biological target: Beta-3 adrenergic receptor (Homo sapiens) (UniProt P13945); experiment: Activation of human beta-3-adrenergic receptor expressed in HEK293 cells assessed as cAMP release at 5 uM; format: functional, cell-based
Summary of the method: (§1)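 Live HEK293 cells carried an EPAC-based cAMP BRET reporter and expressed endogenous β2 or exogenous β1 or β3 adrenergic receptors. Cells were exposed to test compound alone at 5 μM. Values are means of triplicates, representative of 3 experiments.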

[9] = biological target: Beta-2 adrenergic receptor (Homo sapiens) (UniProt P07550); experiment: Activation of human beta-2-adrenergic receptor expressed in HEK293 cells assessed as cAMP release at 5 uM; format: functional, cell-based; summary of the method: as §1
Beta-2 adrenergic receptor (Homo sapiens), sequence (P07550 whole entry, looked up): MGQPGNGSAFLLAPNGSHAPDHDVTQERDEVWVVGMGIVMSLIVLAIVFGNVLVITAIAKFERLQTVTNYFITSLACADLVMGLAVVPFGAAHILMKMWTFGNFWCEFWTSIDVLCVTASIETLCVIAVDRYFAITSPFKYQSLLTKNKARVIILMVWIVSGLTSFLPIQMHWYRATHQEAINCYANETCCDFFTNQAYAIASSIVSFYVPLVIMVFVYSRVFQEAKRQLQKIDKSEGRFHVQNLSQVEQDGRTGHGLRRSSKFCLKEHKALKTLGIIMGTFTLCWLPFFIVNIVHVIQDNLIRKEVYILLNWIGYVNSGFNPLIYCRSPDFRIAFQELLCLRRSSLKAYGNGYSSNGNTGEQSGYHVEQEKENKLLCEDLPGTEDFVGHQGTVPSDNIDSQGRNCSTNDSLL

[10] = test system: Mus musculus; experiment: Toxicity in CD1 mouse assessed as change in lung weight at 20 mg/kg, po administered daily once for 5 days measured 3 days after final dose; format: organism-based; set-up: dose 20 mg/kg, route oral; settings: in vivo, 72 h
Summary of the method: (§2)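 Female CD-1 mice (~22 g), three per group, given 20 mg/kg by oral gavage once daily for 5 days. Vehicle-only mice served as controls. Animals were weighed and observed daily. Three days after the last dose they were weighed and sacrificed. Blood was taken for chemistry and complete blood counts, and organs were weighed.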

[11] = Terminal half life in CD1 mouse at 20 mg/kg, po; format: ADME, organism-based; set-up: dose 20 mg/kg, route oral; settings: in vivo, read-out: beta t1/2
Summary of the method: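 Terminal cardiac bleeds were taken in groups of three at set times. Plasma was acetonitrile-precipitated with internal standard and analysed by LC/MS/MS against a spiked-plasma standard curve. Parameters came from noncompartmental analysis.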

[12] = test system: Mus musculus; experiment: Toxicity in CD1 mouse assessed as mean corpuscular hemoglobin concentration at 20 mg/kg, po administered daily once for 5 days measured 3 days after final dose; format: organism-based; set-up: dose 20 mg/kg, route oral; settings: in vivo, 72 h; summary of the method: as §2
[13] = test system: Escherichia coli; experiment: Inhibition of epinephrine-induced EspA protein secretion in Escherichia coli 8624 at 5 pM by Western blot; format: functional, organism-based
Summary of the method: (§3)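 Secreted proteins in cell-free supernatant were TCA-precipitated and immunoblotted with rabbit polyclonal anti-EspA and anti-EspB, with ECL detection.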

[14] = test system: Mus musculus; experiment: Toxicity in CD1 mouse assessed as WBC counts at 20 mg/kg, po administered daily once for 5 days measured 3 days after final dose; format: organism-based; set-up: dose 20 mg/kg, route oral; settings: in vivo, 72 h
[15] = Clearance in CD1 mouse at 20 mg/kg, iv administered as bolus dose; format: ADME, organism-based; set-up: dose 20 mg/kg, route intravenous; settings: in vivo
Summary of the method: (§4)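 Groups of three were bled terminally by cardiac puncture at set times. Plasma was acetonitrile-precipitated with internal standard and quantified by electrospray LC/MS/MS against a plasma standard curve (10-1000 ng/ml). Noncompartmental analysis was used.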

[16] = test system: Escherichia coli; experiment: Antibacterial activity against Escherichia coli infected in New Zealand white rabbit assessed as inhibition of bacterial colonization in cecum at 20 mg/kg administered along with bacterial challenge; format: functional, organism-based; set-up: dose 20 mg/kg; settings: Caecum
[17] = test system: Mus musculus; experiment: Toxicity in CD1 mouse assessed as mean platelet volume at 20 mg/kg, po administered daily once for 5 days measured 3 days after final dose; format: organism-based; set-up: dose 20 mg/kg, route oral; settings: in vivo, 72 h; summary of the method: as §2
[18] = test system: Mus musculus; experiment: Toxicity in CD1 mouse assessed as neutrophil counts at 20 mg/kg, po administered daily once for 5 days measured 3 days after final dose; format: organism-based; set-up: dose 20 mg/kg, route oral; settings: in vivo, 72 h; summary of the method: as §2
[19] = test system: Mus musculus; experiment: Toxicity in CD1 mouse assessed as total bilirubin levels at 20 mg/kg, po administered daily once for 5 days measured 3 days after final dose; format: organism-based; set-up: dose 20 mg/kg, route oral; settings: in vivo, 72 h; summary of the method: as §2
[20] = test system: Escherichia coli; experiment: Antibacterial activity against Escherichia coli infected in New Zealand white rabbit assessed as inhibition of bacterial colonization in ileum at 20 mg/kg administered 24 hrs post-bacterial challenge; format: functional, organism-based; set-up: dose 20 mg/kg
[21] = test system: Mus musculus; experiment: Toxicity in CD1 mouse assessed as creatinine levels at 20 mg/kg, po administered daily once for 5 days measured 3 days after final dose; format: organism-based; set-up: dose 20 mg/kg, route oral; settings: in vivo, 72 h; summary of the method: as §2
[22] = test system: Francisella tularensis subsp. tularensis SCHU S4; experiment: Inhibition of virulence gene iglC expression in Francisella tularensis SCHU S4 at 5 pM by quantitative real-time PCR; format: functional, organism-based
[23] = test system: Escherichia coli; experiment: Inhibition of AI3-induced Qsec-dependent virulence gene stx2A expression in Escherichia coli at 5 pM by quantitative real-time PCR; format: functional, organism-based
[24] = test system: Escherichia coli; experiment: Inhibition of epinephrine-induced Escherichia coli Qsec autophosphorylation at 5 pM by liposome-based SDS-PAGE
[25] = test system: Escherichia coli; experiment: Inhibition of [3H]norepinephrine binding to Escherichia coli Qsec at 5 fM by liposome-based scintillation counting assay
Summary of the method: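 Liposomes reconstituted with QseC were loaded with tritiated norepinephrine (5 μM) by freeze-thaw in liquid N2 and held 10 min at room temperature, so unbound signal could diffuse out. They were pelleted at 12,000g for 5 min and counted for tritium. Counts were normalized to liposomes loaded with 5 μM tyrosine. Compound was tested at 5 pM and 5 fM.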

[26] = test system: Mus musculus; experiment: Toxicity in CD1 mouse assessed as serum total protein levels at 20 mg/kg, po administered daily once for 5 days measured 3 days after final dose; format: organism-based; set-up: dose 20 mg/kg, route oral; settings: in vivo, 72 h; summary of the method: as §2
[27] = test system: Mus musculus; experiment: Toxicity in CD1 mouse assessed as urea nitrogen levels at 20 mg/kg, po administered daily once for 5 days measured 3 days after final dose; format: organism-based; set-up: dose 20 mg/kg, route oral; settings: in vivo, 72 h; summary of the method: as §2
[28] = test system: Mus musculus; experiment: Toxicity in CD1 mouse assessed as lymphocyte counts at 20 mg/kg, po administered daily once for 5 days measured 3 days after final dose; format: organism-based; set-up: dose 20 mg/kg, route oral; settings: in vivo, 72 h; summary of the method: as §2
[29] = test system: Francisella tularensis subsp. tularensis SCHU S4; experiment: Inhibition of virulence gene mglA expression in Francisella tularensis SCHU S4 at 5 pM by quantitative real-time PCR; format: functional, organism-based
[30] = test system: Mus musculus; experiment: Toxicity in CD1 mouse assessed as change in thymus weight at 20 mg/kg, po administered daily once for 5 days measured 3 days after final dose; format: organism-based; set-up: dose 20 mg/kg, route oral; settings: in vivo; summary of the method: as §2
[31] = test system: Mus musculus; experiment: Toxicity in CD1 mouse assessed as albumin levels at 20 mg/kg, po administered daily once for 5 days measured 3 days after final dose; format: organism-based; set-up: dose 20 mg/kg, route oral; settings: in vivo, 72 h
[32] = test system: Francisella tularensis subsp. tularensis SCHU S4; experiment: Bacteriostatic activity against Francisella tularensis SCHU S4 at 1 uM; format: functional, organism-based
[33] = test system: Escherichia coli; experiment: Inhibition of epinephrine-induced EspB protein secretion in Escherichia coli 8624 at 5 nM by Western blot; format: functional, organism-based; summary of the method: as §3
[34] = AUC in CD1 mouse at 5 mg/kg, iv administered as bolus dose; format: ADME, organism-based; set-up: dose 5 mg/kg, route intravenous; settings: plasma; summary of the method: as §4
[35] = test system: Escherichia coli; experiment: Antibacterial activity against Escherichia coli infected in New Zealand white rabbit assessed as inhibition of bacterial colonization in ileum at 20 mg/kg pretreated before 3 hrs of bacterial challenge; format: functional, organism-based; set-up: dose 20 mg/kg

O=S(=O)(Nc1ccccc1)c1ccc(NC(=S)Nc2ccccc2)cc1
Activity [1]: Active | Activity [2]: 7.4 M/uL | Activity [3]: Active | Activity [4]: inactive | fold change (FC) [5]: 10 | Activity [6]: inactive | Activity [7]: inactive | Activity [8]: inactive | Activity [9]: inactive | Activity [10]: Non-toxic | half-life [11]: 4.92 h | Activity [12]: 31.3 g/dL | Activity [13]: Active | Activity [14]: 1.5 K/uL | clearance [15]: 1.48 mL/min | Activity [16]: inactive | Activity [17]: 5 fL | Activity [18]: 9.3% | Activity [19]: 0.2 mg/dL | Activity [20]: inactive | Activity [21]: 0.2 mg/dL | Activity [22]: Active | Activity [23]: Active | Activity [24]: inactive | Activity [25]: inactive | Activity [26]: 4.4 g/dL | Activity [27]: 19 mg/dL | Activity [28]: 82% | Activity [29]: Active | Activity [30]: Non-toxic | Activity [31]: 2.6 g/dL | Activity [32]: inactive | Activity [33]: Active | AUC [34]: 1090 ng·h/mL | Activity [35]: inactive
